Here are results for one molecule from ChEMBL document CHEMBL3091301, “Xanthohumol modulates inflammation, oxidative stress, and angiogenesis in type 1 diabetic rat skin wound healing” (2013).

For assay [1], the system named is Rattus norvegicus. Nature of the assay: Antiangiogenic activity in streptozotocin-induced diabetic Wistar rat model assessed as decrease in microvessel density in wound region at 10 mg/L, po administered with superbock stout beer for […] prior to wounding measured on day 7 post-wounding by wound healing assay. The class given is functional, organism-based. The procedure, abridged: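 Beverage given ad libitum, renewed every two days, kept in dark bottles. Vessels counted in three dorsal skin wound sections per animal and normalized to section area; each separate stained endothelial cell or cluster counted as one vessel; n = 4–6.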

Assay [2] deals with Rattus norvegicus. Briefly: Antioxidant activity in streptozotocin-induced diabetic Wistar rat model assessed as reduction in hepatic protein carbonylation at 10 mg/L, po administered with superbock stout beer for 5 weeks prior to wounding measured on day 7 post-wounding by Western blotting analysis (reference value: 13.80 +/- 1.12%). Type of assay: functional. Also noted: scale not given: the % may be the effect or the level left. A general note: In western blotting, separated proteins are transferred to a membrane and probed.

Assay [3] has as its system Rattus norvegicus. Nature of the assay: Antioxidant activity in streptozotocin-induced diabetic Wistar rat model assessed as decrease in H2O2 release in kidney at 10 mg/L, po administered with superbock stout beer for 5 weeks prior to wounding measured on day 7 post-wounding by fluorescence assay relative to control. Type of assay: functional, organism-based. An outline of the steps:
(§1)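 Fresh kidney or liver cut into 3 mm3 pieces and incubated 90 min at 37 °C in oxygenated, shaken Krebs-HEPES (pH 7.4, 5 mM glucose). H2O2 released measured by Amplex Red fluorescence. Expressed as percent of healthy control; means ± SEM, n = 4–6.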

Assay [4] concerns Rattus norvegicus. Briefly: Antioxidant activity in streptozotocin-induced diabetic Wistar rat model assessed as reduction in protein carbonylation in kidney at 10 mg/L, po administered with superbock stout beer for 5 weeks prior to wounding measured on day 7 post-wounding by Western blotting analysis relative to control. Type of assay: functional, organism-based.
Assay [5] has as its system Rattus norvegicus. Briefly: Antioxidant activity in streptozotocin-induced diabetic Wistar rat model assessed as reduction in 3-NT protein expression in kidney at 10 mg/L, po administered with superbock stout beer for 5 weeks prior to wounding measured on day 7 post-wounding by Western blotting analysis (reference value: 3.76 +/- 0.57%). The class given is functional. Also noted: scale not given: the % may be the effect or the level left.

Assay [6] has as its system Rattus norvegicus. Briefly: Antioxidant activity in streptozotocin-induced diabetic Wistar rat model assessed as reduction in 3-NT protein expression in liver at 10 mg/L, po administered with superbock stout beer for 5 weeks prior to wounding measured on day 7 post-wounding by Western blotting analysis (reference value: 5.52 +/- 1.64%). Type of assay: functional. Also noted: scale not given: the % may be the effect or the level left.

Assay [7] has as its system Rattus norvegicus. Nature of the assay: Antioxidant activity in streptozotocin-induced diabetic Wistar rat model assessed as […] in H2O2 release in liver at 10 mg/L, po administered with superbock stout beer for 5 weeks prior to wounding measured on day 7 post-wounding by fluorescence assay relative to control. The class given is functional, organism-based. The procedure, abridged:
as §1

Assay [8] relates to Rattus norvegicus. Briefly: Antioxidant activity in streptozotocin-induced diabetic Wistar rat model assessed as increase in reduced glutathione level in serum at 10 mg/L, po administered with superbock stout beer for 5 weeks prior to wounding measured on day 7 post-wounding by RP-HPLC analysis. The class given is functional, organism-based. An outline of the steps:
(§2)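 Plasma reduced and oxidized glutathione separated and quantified by reversed-phase HPLC with a GSH/GSSG kit. Samples came from skin-injured STZ-diabetic rats after five weeks of ad libitum beverage. Expressed as percent of control; n = 4–6.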

In assay [9] the test system is Rattus norvegicus. Briefly: Antioxidant activity in streptozotocin-induced diabetic Wistar rat model assessed as increase in reduced/oxidized glutathione ratio in serum at 10 mg/L, po administered with superbock stout beer for 5 weeks prior to wounding measured on day 7 post-wounding by RP-HPLC analysis. The class given is functional, organism-based. An outline of the steps:
as §2

Assay [10] deals with Rattus norvegicus. Nature of the assay: Antiinflammatory activity in streptozotocin-induced diabetic Wistar rat model assessed as reduction in nitric oxide level in serum at 10 mg/L, po administered with superbock stout beer for 5 weeks prior to wounding measured on day 7 post-wounding by Griess method relative to control. Type of assay: functional, organism-based. (Nitrite, measured by Griess reagent, commonly stands in for NO production.)

For assay [11], the system named is Rattus norvegicus. Briefly: Antiinflammatory activity in streptozotocin-induced diabetic Wistar rat model assessed as reduction in N-acetylglucosaminidase level in serum at 10 mg/L, po administered with superbock stout beer for 5 weeks prior to wounding measured on day 7 post-wounding relative to control. Type of assay: functional, organism-based.
Assay [12] relates to Rattus norvegicus. Nature of the assay: Antiinflammatory activity in streptozotocin-induced diabetic Wistar rat model assessed as reduction in IL1beta level in serum at 10 mg/L, po administered with superbock stout beer for 5 weeks prior to wounding measured on day 7 post-wounding by ELISA (reference value: 20.94 +/- 2.17 pg/mL). The class given is functional. (In general: In an ELISA, binding on a coated surface is turned into a signal by an enzyme label.)

The test system of assay [13] is Rattus norvegicus. Briefly: Antiangiogenic activity in streptozotocin-induced diabetic Wistar rat model assessed as reduction in VEGF-A level in plasma at 10 mg/L, po administered with superbock stout beer for 5 weeks prior to wounding measured on day 7 post-wounding by ELISA. The class given is functional, organism-based. The procedure, abridged:
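STZ-diabetic male Wistar rats (50 mg/kg i.p.; glucose >250 mg/dL) drinking the beverage ad libitum for five weeks, with skin injury. Plasma VEGF-A measured by rat VEGF Quantikine ELISA per kit instructions; means ± SEM, n = 4–6; ANOVA with Bonferroni.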

The structures appear in SMILES notation. Activity calls are given as the source filed them. No cut-off for these calls is given here.

With `COc1cc(O)c(CC=C(C)C)c(O)c1C(=O)/C=C/c1ccc(O)cc1` [XANTHOHUMOL], the result in assay [1], in assay [3], in assay [4], in [7], in assay [8] and in assay [9] was Active. Also, the outcome in assay [10], in assay [11] and in assay [13] was Active. Moreover, the Activity in [2] turned out to be 4.67%; in [5], 1.99%; in [6], 1.38%; in assay [12] it was 13.36 pg/mL.
